Test results from ChEMBL document CHEMBL3352430, “4-Aminopyridyl-based CYP51 inhibitors as anti-Trypanosoma cruzi drug leads with improved pharmacokinetic profile and in vivo potency” (J Med Chem, 2014).

Legend:
[1] = tested on: Liver; assay: Drug uptake in mouse liver at 50 mg/kg, po in 20% HP-beta-CD measured at 8 hrs post dose; assay type: ADME, organism-based; set-up: dose 50 mg/kg, route oral; conditions: in vivo
Outline: (§1)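 Female Swiss Webster mice, 8 weeks old, given a single 50 mg/kg oral gavage dose in 20% HPβCD or 20% Kolliphor. Tissues taken from three mice at 2 and 8 h post dose. Homogenized by probe sonication in PBS (1:4 w/v), protein precipitated with acetonitrile, and compound measured by LC-MS/MS in μM.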

[2] = tested on: Lung; assay: Drug uptake in mouse lung at 50 mg/kg, po in 20% HP-beta-CD measured at 8 hrs post dose; assay type: ADME, organism-based; set-up: dose 50 mg/kg, route oral; conditions: in vivo; outline: as §1
[3] = AUClast in mouse at 50 mg/kg, po in 20% HP-beta-CD; assay type: ADME, organism-based, Plasma; set-up: time 0 - last, dose 50 mg/kg, route oral; conditions: plasma
Outline: (§2)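 Female Swiss Webster mice, 8 weeks old, given one oral gavage dose of 50 mg/kg as a 10 mg/mL preparation in the named vehicle (20% HPβCD suspension or 20% Kolliphor). Plasma sampled at about 0.25, 0.5, 1, 2, 4, 6, 8, 12 and 24 h, n = 3 per time point. Protein precipitated with 5 volumes acetonitrile, filtered, then LC-MS/MS. Values are averages of three mice.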

[4] = tested on: Heart; assay: Drug uptake in mouse heart at 50 mg/kg, po in 20% HP-beta-CD measured at 8 hrs post dose; assay type: ADME, organism-based; set-up: dose 50 mg/kg, route oral; conditions: in vivo; outline: as §1
[5] = Half life in mouse at 50 mg/kg, po in 20% Kolliphor; assay type: ADME, organism-based; set-up: dose 50 mg/kg, route oral; conditions: in vivo; outline: as §2
[6] = tested on: Intestine; assay: Drug uptake in mouse intestine at 50 mg/kg, po in 20% Kolliphor measured at 8 hrs post dose; assay type: ADME, organism-based; set-up: dose 50 mg/kg, route oral; conditions: in vivo; outline: as §1
[7] = tested on: Hepatocyte; assay: Cytotoxicity against mouse hepatocytes assessed as growth inhibition after 72 hrs by Cell Titer Glo assay
[8] = tested on: Brain; assay: Drug uptake in mouse brain at 50 mg/kg, po in 20% HP-beta-CD measured at 8 hrs post dose; assay type: ADME, organism-based; set-up: dose 50 mg/kg, route oral; conditions: in vivo; outline: as §1
[9] = tested on: Cardiomyocyte; assay: Cytotoxicity against mouse cardiomyocytes assessed as growth inhibition after 72 hrs by Cell Titer Glo assay
[10] = Clearance in mouse at 50 mg/kg, po in 20% HP-beta-CD; assay type: ADME, organism-based; set-up: dose 50 mg/kg, route oral; conditions: in vivo; outline: as §2
[11] = tested on: Brain; assay: Drug uptake in mouse brain at 50 mg/kg, po in 20% Kolliphor measured at 2 hrs post dose; assay type: ADME, organism-based; set-up: dose 50 mg/kg, route oral; conditions: in vivo; outline: as §1
[12] = tested on: Brain; assay: Drug uptake in mouse brain at 50 mg/kg, po in 20% Kolliphor measured at 8 hrs post dose; assay type: ADME, organism-based; set-up: dose 50 mg/kg, route oral; conditions: in vivo; outline: as §1
[13] = tested on: Trypanosoma cruzi; assay: Antitrypanosomal activity against Trypanosoma cruzi Y luc infected in mouse assessed as inhibition of parasitemia at 50 mg/kg, po bid in 20% Kolliphor administered for 4 consecutive days starting on day 3 of infection measured on day 7 post infection relative to vehicle-treated control; assay type: functional
Outline: (§3)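 Female Swiss Webster mice, 8 weeks old, infected ip with 10^5 T. cruzi Y luc trypomastigotes. Only mice with detectable luminescence on day 3 were treated. Compound given by oral gavage bid for four days, as a suspension in 20% HPβCD or a solution in 20% Kolliphor, five mice per group. Vehicle group and benznidazole 50 mg/kg served as controls. On day 7, mice were injected ip with 150 mg/kg d-luciferin and imaged after 5 min under isoflurane. Percent inhibition calculated against untreated mice; two-tailed paired t test.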

[14] = Drug uptake in mouse skeletal muscle at 50 mg/kg, po in 20% HP-beta-CD measured at 8 hrs post dose; assay type: ADME, organism-based, Muscle tissue; set-up: dose 50 mg/kg, route oral; conditions: in vivo; outline: as §1
[15] = tested on: Liver; assay: Drug uptake in mouse liver at 50 mg/kg, po in 20% Kolliphor measured at 8 hrs post dose; assay type: ADME, organism-based; set-up: dose 50 mg/kg, route oral; conditions: in vivo; outline: as §1
[16] = Half life in mouse at 50 mg/kg, po in 20% HP-beta-CD; assay type: ADME, organism-based; set-up: dose 50 mg/kg, route oral; conditions: in vivo; outline: as §2
[17] = tested on: C2C12; assay: Cytotoxicity against mouse C2C12 cells up to 10 uM; assay type: cell-based
Outline: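 Mouse C2C12 myoblasts infected with T. cruzi CA-I/72, then exposed at 24 h postinfection to compound at 10 μM down to 5 pM in 5-fold steps for 72 h at 37 °C. Cells fixed in paraformaldehyde, stained with DAPI and scored by automated imaging. Triplicate wells; uninfected and infected untreated wells as controls.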

[18] = Cmax in mouse at 50 mg/kg, po in 20% HP-beta-CD; assay type: ADME, organism-based; set-up: dose 50 mg/kg, route oral; conditions: in vivo; outline: as §2
[19] = AUClast in mouse at 50 mg/kg, po in 20% Kolliphor; assay type: ADME, organism-based; set-up: time 0 - last, dose 50 mg/kg, route oral; conditions: plasma; outline: as §2
[20] = Drug uptake in mouse fat at 50 mg/kg, po in 20% Kolliphor measured at 8 hrs post dose; assay type: ADME, organism-based, Adipose tissue; set-up: dose 50 mg/kg, route oral; conditions: in vivo; outline: as §1
[21] = Clearance in mouse at 50 mg/kg, po in 20% Kolliphor; assay type: ADME, organism-based; set-up: dose 50 mg/kg, route oral; conditions: in vivo; outline: as §2
[22] = Drug uptake in mouse skeletal muscle at 50 mg/kg, po in 20% Kolliphor measured at 8 hrs post dose; assay type: ADME, organism-based, Muscle tissue; set-up: dose 50 mg/kg, route oral; conditions: in vivo; outline: as §1
[23] = tested on: Lung; assay: Drug uptake in mouse lung at 50 mg/kg, po in 20% Kolliphor measured at 8 hrs post dose; assay type: ADME, organism-based; set-up: dose 50 mg/kg, route oral; conditions: in vivo; outline: as §1
[24] = Tmax in mouse at 50 mg/kg, po in 20% HP-beta-CD; assay type: ADME, organism-based; set-up: dose 50 mg/kg, route oral; conditions: in vivo; outline: as §2
[25] = Cmax in mouse at 50 mg/kg, po in 20% Kolliphor; assay type: ADME, organism-based; set-up: dose 50 mg/kg, route oral; conditions: in vivo; outline: as §2
[26] = tested on: Heart; assay: Drug uptake in mouse heart at 50 mg/kg, po in 20% Kolliphor measured at 8 hrs post dose; assay type: ADME, organism-based; set-up: dose 50 mg/kg, route oral; conditions: in vivo; outline: as §1
[27] = Tmax in mouse at 50 mg/kg, po in 20% Kolliphor; assay type: ADME, organism-based; set-up: dose 50 mg/kg, route oral; conditions: in vivo; outline: as §2
[28] = Drug uptake in mouse fat at 50 mg/kg, po in 20% HP-beta-CD measured at 8 hrs post dose; assay type: ADME, organism-based, Adipose tissue; set-up: dose 50 mg/kg, route oral; conditions: in vivo; outline: as §1
[29] = tested on: Intestine; assay: Drug uptake in mouse intestine at 50 mg/kg, po in 20% HP-beta-CD measured at 8 hrs post dose; assay type: ADME, organism-based; set-up: dose 50 mg/kg, route oral; conditions: in vivo; outline: as §1
[30] = tested on: Trypanosoma cruzi; assay: Antitrypanosomal activity against Trypanosoma cruzi Y luc infected in mouse assessed as inhibition of parasitemia at 25 mg/kg, po bid in 20% Kolliphor administered for 4 consecutive days starting on day 3 of infection measured on day 7 post infection relative to vehicle-treated control; assay type: functional; outline: as §3
[31] = tested on: Liver microsome; assay: Half life in rat liver microsomes; assay type: ADME
[32] = tested on: Trypanosoma cruzi; assay: Antitrypanosomal activity against Trypanosoma cruzi Y luc infected in mouse assessed as inhibition of parasitemia at 40 mg/kg, ip bid in 60% DMSO administered for 4 consecutive days starting on day 3 of infection measured on day 7 post infection relative to vehicle-treated control
[33] = molecular target: Cytochrome P450 3A4 (Homo sapiens, UniProt P08684); assay: Inhibition of CYP3A4 in human liver microsomes at 1 uM; assay type: ADME
Chain of Cytochrome P450 3A4 (P08684 whole entry): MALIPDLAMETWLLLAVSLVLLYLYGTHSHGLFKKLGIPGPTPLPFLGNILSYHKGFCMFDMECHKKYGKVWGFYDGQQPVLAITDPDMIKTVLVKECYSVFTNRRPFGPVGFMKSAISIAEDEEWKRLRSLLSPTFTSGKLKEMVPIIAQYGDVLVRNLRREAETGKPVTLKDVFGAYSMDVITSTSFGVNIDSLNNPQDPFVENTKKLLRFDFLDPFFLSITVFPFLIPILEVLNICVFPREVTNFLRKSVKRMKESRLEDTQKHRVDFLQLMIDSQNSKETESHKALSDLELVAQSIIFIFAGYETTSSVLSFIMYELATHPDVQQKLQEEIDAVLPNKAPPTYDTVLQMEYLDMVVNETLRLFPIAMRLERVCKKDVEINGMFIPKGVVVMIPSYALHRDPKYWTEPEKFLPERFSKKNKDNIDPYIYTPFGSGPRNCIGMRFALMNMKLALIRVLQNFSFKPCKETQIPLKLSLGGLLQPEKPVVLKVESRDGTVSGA

[34] = tested on: Trypanosoma cruzi; assay: Antitrypanosomal activity against Trypanosoma cruzi amastigotes infected in mouse C2C12 cells after 72 hrs by DAPI staining method; assay type: functional, organism-based; conditions: C2C12, 72 h
[35] = molecular target: Cytochrome P450 2D6 (Homo sapiens, UniProt P10635); assay: Inhibition of CYP2D6 in human liver microsomes at 1 uM; assay type: ADME
Chain of Cytochrome P450 2D6 (P10635 whole entry): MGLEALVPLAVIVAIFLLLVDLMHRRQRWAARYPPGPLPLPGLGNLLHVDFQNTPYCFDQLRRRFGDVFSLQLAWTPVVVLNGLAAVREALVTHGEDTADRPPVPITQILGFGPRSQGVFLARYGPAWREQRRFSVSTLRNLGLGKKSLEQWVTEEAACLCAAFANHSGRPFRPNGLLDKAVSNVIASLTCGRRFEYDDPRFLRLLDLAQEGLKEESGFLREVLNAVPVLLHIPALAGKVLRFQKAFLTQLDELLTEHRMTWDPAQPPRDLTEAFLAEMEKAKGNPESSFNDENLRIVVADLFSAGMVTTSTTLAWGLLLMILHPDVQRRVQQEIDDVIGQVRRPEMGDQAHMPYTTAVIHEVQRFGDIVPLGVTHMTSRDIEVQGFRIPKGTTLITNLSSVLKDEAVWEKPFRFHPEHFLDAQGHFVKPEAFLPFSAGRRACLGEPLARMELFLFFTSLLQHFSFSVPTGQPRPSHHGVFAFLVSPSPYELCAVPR

[36] = tested on: Liver; assay: Half life in mouse liver microsomes; assay type: ADME
[37] = Ratio of Kd(app) for Trypanosoma cruzi CYP51 to EC50 for Trypanosoma cruzi amastigotes infected in mouse C2C12 cells
Outline: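 Ratio of apparent KD to EC50. Apparent KD was approximated from UV–vis spectrophotometric titration of T. cruzi CYP51 in aqueous solution. […] Compounds were added 24 h postinfection at 10 μM down to 5 pM for 72 h at 37 °C, 5% CO2. Fixed cells were DAPI-stained and imaged, in triplicate.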

[38] = tested on: Liver microsome; assay: Half life in human liver microsomes; assay type: ADME
[39] = molecular target: Cytochrome P450 2C9 (Homo sapiens, UniProt P11712); assay: Inhibition of CYP2C9 in human liver microsomes at 1 uM; assay type: ADME
Chain of Cytochrome P450 2C9 (P11712 whole entry): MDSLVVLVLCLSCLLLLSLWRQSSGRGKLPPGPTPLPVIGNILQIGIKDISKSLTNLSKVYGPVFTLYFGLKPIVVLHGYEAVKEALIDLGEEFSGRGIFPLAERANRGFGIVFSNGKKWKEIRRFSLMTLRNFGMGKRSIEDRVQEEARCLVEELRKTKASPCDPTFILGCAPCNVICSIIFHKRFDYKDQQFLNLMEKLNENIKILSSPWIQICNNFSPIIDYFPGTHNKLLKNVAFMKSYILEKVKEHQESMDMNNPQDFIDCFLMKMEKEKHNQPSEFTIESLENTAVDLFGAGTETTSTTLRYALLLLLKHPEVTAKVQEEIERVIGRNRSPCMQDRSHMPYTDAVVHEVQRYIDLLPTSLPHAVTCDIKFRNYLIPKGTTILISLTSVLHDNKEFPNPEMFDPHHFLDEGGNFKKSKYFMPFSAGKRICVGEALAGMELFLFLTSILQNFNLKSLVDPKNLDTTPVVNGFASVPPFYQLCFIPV

[40] = molecular target: T1, Cytochrome P450 1A2 (Homo sapiens, UniProt P05177); assay: Inhibition of CYP1A2 in human liver microsomes at 1 uM; assay type: ADME
T1 sequence (P05177 whole entry): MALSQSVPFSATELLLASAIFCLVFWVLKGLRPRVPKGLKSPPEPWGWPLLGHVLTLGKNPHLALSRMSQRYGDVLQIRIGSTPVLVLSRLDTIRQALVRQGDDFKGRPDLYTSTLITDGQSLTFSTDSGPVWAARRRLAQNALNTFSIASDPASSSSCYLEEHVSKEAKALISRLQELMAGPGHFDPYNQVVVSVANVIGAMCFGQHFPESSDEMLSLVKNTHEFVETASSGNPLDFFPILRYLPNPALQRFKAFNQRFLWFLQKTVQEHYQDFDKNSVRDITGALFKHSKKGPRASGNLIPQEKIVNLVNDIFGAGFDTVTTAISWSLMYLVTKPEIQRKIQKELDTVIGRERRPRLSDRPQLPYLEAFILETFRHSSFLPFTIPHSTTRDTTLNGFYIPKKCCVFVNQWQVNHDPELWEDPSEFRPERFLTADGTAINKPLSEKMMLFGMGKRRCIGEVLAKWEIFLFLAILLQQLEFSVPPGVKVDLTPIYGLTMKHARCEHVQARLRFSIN

[41] = molecular target: Sterol 14-alpha demethylase (Trypanosoma cruzi (strain CL Brener), UniProt Q7Z1V1); assay: Binding affinity to Trypanosoma cruzi CYP51 by UV-vis titration method; conditions: read-out: Kd(app)
Chain of Sterol 14-alpha demethylase (Q7Z1V1 whole entry): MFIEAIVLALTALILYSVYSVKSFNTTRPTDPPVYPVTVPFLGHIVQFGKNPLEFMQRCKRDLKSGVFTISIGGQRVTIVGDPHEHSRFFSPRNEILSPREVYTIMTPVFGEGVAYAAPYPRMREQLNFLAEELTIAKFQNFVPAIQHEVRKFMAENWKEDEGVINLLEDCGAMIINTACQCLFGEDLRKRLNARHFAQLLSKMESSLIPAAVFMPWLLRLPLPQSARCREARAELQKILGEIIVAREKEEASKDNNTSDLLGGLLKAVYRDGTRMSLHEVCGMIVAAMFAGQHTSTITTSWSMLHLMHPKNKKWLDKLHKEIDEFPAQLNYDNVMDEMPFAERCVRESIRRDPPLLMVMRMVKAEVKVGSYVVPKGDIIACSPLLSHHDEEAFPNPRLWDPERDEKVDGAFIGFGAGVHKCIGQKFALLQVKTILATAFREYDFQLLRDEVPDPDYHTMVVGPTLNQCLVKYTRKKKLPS

O=C(N[C@H](Cc1c[nH]c2ccccc12)C(=O)Nc1ccncc1)c1ccc(N2CCN(c3ccc(F)c(F)c3)CC2)cc1F
Drug uptake [1]: Active
Drug uptake [2]: Active
AUC(0-t) [3]: 2.37 µM·h
Drug uptake [4]: Active
half-life [5]: 4.55 h
Drug uptake [6]: Active
EC50 [7]: > 90000 nM
Drug uptake [8]: Active
EC50 [9]: > 90000 nM
CL/F [10]: 562 mL/min/kg
Drug uptake [11]: Active
Drug uptake [12]: Active
inhibition in vivo at 50 mg/kg [13]: 98.6%
Drug uptake [14]: Active
Drug uptake [15]: Active
half-life [16]: 1.45 h
Activity [17]: Non-toxic
Cmax [18]: 640 nM
AUC(0-t) [19]: 17.7 µM·h
Drug uptake [20]: Active
CL/F [21]: 83.5 mL/min/kg
Drug uptake [22]: Active
Drug uptake [23]: Active
Tmax [24]: 2.67 h
Cmax [25]: 2080 nM
Drug uptake [26]: Active
Tmax [27]: 4 h
Drug uptake [28]: Active
Drug uptake [29]: Active

O=C(N[C@H](Cc1c[nH]c2ccccc12)C(=O)Nc1ccncc1)c1ccc(N2CCN(c3cccc(F)c3)CC2)cc1F
Drug uptake [1]: Active
Drug uptake [2]: Active
inhibition in vivo at 25 mg/kg [30]: 47.7%
Drug uptake [4]: Active
Drug uptake [6]: Active
t1/2 [31]: 0.3 h
inhibition in vivo at 40 mg/kg [32]: 97.9%
inhibition (INH) [33]: 84%
Drug uptake [14]: Active
EC50 [34]: 59 nM
Drug uptake [15]: Active
Activity [17]: Non-toxic
inhibition (INH) [35]: 52%
t1/2 [36]: 0.333 h
Ratio [37]: 10
t1/2 [38]: 6 min
Drug uptake [20]: Active
Drug uptake [22]: Active
Drug uptake [23]: Active
inhibition (INH) [39]: 95%
Drug uptake [26]: Active
inhibition (INH) [40]: 5%
Kd [41]: 290 nM
Drug uptake [28]: Active
Drug uptake [29]: Active
